# High-throughput results (PubChem BioAssay)
# ABHD5-PLIN5 inh = blocks binding of human ABHD5 to perilipin-5 | Q00G26+Q8WTS1 | actives 0.78% (n = 360,000) | Split G. princeps luciferase complementation, luminescence, 4 h | inhibition, % at 4 µM;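 active means inhibition above the mean inhibition across every tested compound plus 3 SD, cut at about 22% in these data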;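 further: 0% = DMSO only wells and the 100% control is not disclosed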
# HCV NS3 hel inh = inhibitors of Hepatitis C virus NS3 helicase. NS3 helicase DNA unwinding, Cy5 molecular beacon fluorescence. inhibition, % at 10.9 µM. actives 0.56% (n = 290,000). AID 1800;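 active means inhibition above the mean of all tested compounds plus 3 SD, set per campaign, cut at about 35% in these data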;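 further: 0% = DMSO wells and 100% = thioflavine S control wells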
#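 assay system = NS3 helicase fragment of HCV | buffer or medium = MOPS pH 6.5, MgCl2, DTT, Tween20, BSA | timing = 60 min unwinding reaction at 25 °C after ATP addition | signal = Cy5 beacon fluorescence read at start and 1 h | read-out basis = % inhibition of unwinding | control set = low DMSO, high thioflavine S at 110 µM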
# APOBEC3A inh = inhibitors of human APOBEC3A DNA deaminase. inhibition, % at 20 µM. actives 0.41% (n = 330,000). recombinant A3A, FAM/TAMRA ssDNA deamination fluorescence. AID 493011. P31941;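 active means at least 40% inhibition at 20 µM here, with at most 30% in a related deaminase screen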;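 further: plate controls were A3A with DMSO for no effect and wells lacking A3A enzyme for full effect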
# Target sequence (P31941 whole entry, looked up): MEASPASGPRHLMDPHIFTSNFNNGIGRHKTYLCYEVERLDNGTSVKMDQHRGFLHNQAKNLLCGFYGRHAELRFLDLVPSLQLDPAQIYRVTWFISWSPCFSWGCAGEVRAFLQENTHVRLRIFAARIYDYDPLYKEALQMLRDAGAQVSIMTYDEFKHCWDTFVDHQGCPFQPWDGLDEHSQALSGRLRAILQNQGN
# HCV core dimer = blocks dimerization of HCV core protein; TR-FRET GST/Flag-core106 dimerization, 1536-well; AID 1899; actives 0.33% (n = 300,000); inhibition, % at 5 µM;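 active means inhibition above the mean of all tested compounds plus 3 SD, set per screening campaign, cut at about 45% in these data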
#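 System – GST-tagged and Flag-tagged HCV core protein residues 1-106 · Repeats – one well for each compound · Technique – TR-FRET 671 and 617 nm emission · Doses – one concentration, 5 µM, in 0.5% DMSO · Times – 4 h, 22.5 °C incubation · Also added – Eu donor and XL665 acceptor anti-tag antibodies · Measure – percent inhibition of core106 dimerization signal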
# PRMT1 inh = PRMT1 (human) inhibition, primary screen; Q99873; recombinant PRMT1, activity-based probe fluorescence polarization; inhibition, % at 2.79 µM; actives 1.3% (n = 370,000); AID 652257;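 active means inhibition above about 21% made by adding two undisclosed values, limit read from the data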
# APOBEC3G inh = blocks human APOBEC3G single-stranded DNA deamination. AID 493012. inhibition, % at 20 µM. actives 0.28% (n = 330,000). recombinant A3G, ssDNA deamination FAM/TAMRA fluorescence. Q9HC16;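 active means inhibition of at least 40% at 20 µM, with no more than 30% in the related APOBEC3A deaminase screen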;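 further: plate controls were DMSO wells with A3G for no effect and wells lacking A3G enzyme for full effect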
# Target sequence (Q9HC16 whole entry, looked up): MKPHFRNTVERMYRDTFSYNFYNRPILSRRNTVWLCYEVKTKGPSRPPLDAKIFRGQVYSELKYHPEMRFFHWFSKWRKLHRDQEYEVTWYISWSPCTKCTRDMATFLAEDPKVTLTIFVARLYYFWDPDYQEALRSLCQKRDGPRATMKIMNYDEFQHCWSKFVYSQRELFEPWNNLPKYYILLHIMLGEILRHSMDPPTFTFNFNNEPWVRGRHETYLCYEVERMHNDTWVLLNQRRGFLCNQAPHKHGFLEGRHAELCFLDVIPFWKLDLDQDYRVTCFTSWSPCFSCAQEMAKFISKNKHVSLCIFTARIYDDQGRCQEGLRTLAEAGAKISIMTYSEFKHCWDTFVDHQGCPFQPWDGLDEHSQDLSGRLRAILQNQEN
# PRMT1 inh conf = confirmation of human PRMT1 inhibitors; shares compounds with PRMT1 inh; recombinant His-PRMT1, activity-based probe fluorescence polarization; inhibition, % at 2.79 µM; actives 42% (n = 3,300);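 active means mean inhibition across replicates above the hit cutoff derived for the earlier primary screen, cut at about 22% in these data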
# Starred values were filed as active, the others as inactive; x = not tested or not shown; + = active, no number. Sampled rows, rich in hits. Any-hit rate of the full collection: about 2.9%.
SMILES,ABHD5-PLIN5 inh,HCV NS3 hel inh,APOBEC3A inh,HCV core dimer,PRMT1 inh,APOBEC3G inh,PRMT1 inh conf
O=C(O)CC1NC(=S)N(c2ccccc2)C1=O (centres undefined),4,1,1,-4,-1,7,x
CCc1c(C2(O)CCCCC2)[nH]c2ccc(C(F)(F)F)cc12,-43,-44,4,-5,-1,-3,x
Cc1ccc(-c2nc3ncccn3c2Nc2ccccc2C)o1,7,-11,-3,3,42*,6,13
COc1cccc(NC(=O)CN(C)C(=O)c2cc(-c3ccc(C)o3)nc3ccccc23)c1,20,x,-6,x,51*,-8,12
CCOC(=S)SCC(=O)Nc1nc(C)c(C)s1,0,-8,2,-6,50*,-5,39*
Cc1ccc(N2C(=O)CC(N3CCN(c4ccc(F)cc4)CC3)C2=O)c(C)c1 (centres undefined),-9,0,-5,2,7,-8,x
COc1ccc(F)cc1S(=O)(=O)NCC1CCCO1 (centres undefined),-2,-9,-2,8,0,-3,x
CC1(C)C(=O)N(c2ccccc2)C(=O)c2ccccc21,-7,x,2,-18,3,6,x
COc1ccccc1Cc1c(-c2ccco2)nc2ccc(Br)cn12,42*,x,x,x,31*,x,26*
CCOC(=O)N1CCN(C(=O)C[C@H]2C[C@@]3(C(=O)OC)C(=C[C@H](C(C)(C)C)O[C@@H]3C)N(Cc3ccco3)C2=O)CC1,x,x,x,x,-2,x,x
c1ccc(Cc2nn3c(C4COc5ccccc5O4)nnc3s2)cc1 (centres undefined),-1,-10,4,-3,2,16,x
Cc1ccccc1Nc1n[nH]c(=S)s1,-8,x,x,x,36*,x,6
O=C(O)CCCCN1C(=O)C=CC1=O,x,x,x,x,77*,x,95*
Cc1cc(C)cc(-n2ncc3c2CCCC3NC(=O)CN2CCCCC2=O)c1 (centres undefined),-1,-6,2,-1,-1,-7,x
CCOC(=O)N1CCC(NC(=O)CSCc2nc(-c3ccc(OC)cc3)oc2C)CC1,-1,0,-8,6,0,-6,x
COc1cc(/C=C2/C(=O)NN(c3cccc(C)c3)C2=O)cc([N+](=O)[O-])c1O,11,20,35,-9,32*,12,18
O=C(CSc1nc2ccccc2c(=O)[nH]1)c1ccc(O)cc1O,4,-23,x,x,3,x,x
CCOC(=O)Cn1c(=O)n(CC(=O)OCC)c2ccccc21,-1,1,0,-2,-2,-4,x
Nc1ccc2c3c(cccc13)-c1ccccc1-2,-15,x,x,x,58*,x,61*
Cc1ccc(C(=O)CCS(=O)(=O)c2ccc(Br)cc2)cc1,-4,-1,-1,-7,5,-2,x
COc1ccc(NC(=O)CSc2sc3c(O)cc(=O)[nH]c3c2C#N)c(OC)c1,-13,19,22,12,66*,6,4
CC[C@@]1(O)C(=O)OCc2c1cc1n(c2=O)Cc2cc3c(N)cccc3nc2-1,-7,x,12,-9,2,22,x
COc1ccc(CC(=O)n2[nH]c(=O)ccc2=O)cc1OC,13,3,14,-2,75*,-16,96*
COc1ccc(C(C)=O)cc1COC(=O)C1CCN(C(=O)c2ccc(Cl)cc2)CC1,3,x,0,x,+,-1,5
O=c1[nH]c2cc3c(cc2cc1CN(Cc1ccccc1)Cc1nnnn1Cc1ccco1)OCCO3,34*,12,x,x,52*,x,20
SMILES,ABHD5-PLIN5 inh,HCV NS3 hel inh,APOBEC3A inh,HCV core dimer,PRMT1 inh,APOBEC3G inh,PRMT1 inh conf
Cc1noc(/C=C/c2ccco2)c1S(=O)(=O)N1CCC(C(=O)NCc2ccco2)CC1,4,11,2,2,32*,-3,0
CC(=O)c1ccc(NC(=O)C(C)OC(=O)/C=C/c2ccco2)cc1 (centres undefined),6,x,10,x,31*,5,1
COC(=O)[C@]12C[C@H](CC(=O)N3CCOCC3)C(=O)N(CCC3=CCCCC3)C1=C[C@H](C1CCCC1)O[C@@H]2C,x,x,x,x,-1,x,x
CCCNC(=O)Cn1nc(C)n2c(cc3cc(F)ccc32)c1=O,1,27,1,x,-2,-2,x
CCN(CC)S(=O)(=O)c1ccc2c(c1)oc(=O)n2CC(=O)NC1CCCCC1,0,-1,-3,6,18,1,x
CC1(C)CC(=O)C(CC(=O)Nc2ccc(S(N)(=O)=O)cc2)=C(O)C1,5,1,3,0,2,3,x
COCCNC(=O)C1CCCN(C(=O)c2oc3ccccc3c2C)CC1 (centres undefined),-5,x,x,x,46*,x,3
O=C1CC(N2CCC(O)(c3ccc(Cl)cc3)CC2)C(=O)N1Cc1ccc(N2CCCC2=O)cc1 (centres undefined),7,9,2,4,63*,3,4
Cc1ccccc1N1CCN(C(=O)c2ccccc2NC(=O)/C=C\C(=O)O)CC1,1,-8,0,2,27*,-3,7
C#CCOCCOCCOCCNc1nc(N2CCOCC2)nc(N2CCN(C(=O)CCCCCCCCCCNC(=O)[C@@H]([C@H](C)O)n3cc(C)nn3)CC2)n1,-5,x,0,-2,4,-7,x
Cn1cc(P(=O)(N2CCOCC2)N2CCOCC2)cc1P(=S)(N1CCOCC1)N1CCOCC1,-13,-4,-2,-2,30*,-2,40*
CC(=O)Nc1ccc(NC(=O)Cn2cc3c(n2)CCC(C)C3)cc1 (centres undefined),x,-3,x,x,-2,x,x
COc1cccc(C(C)=C2SC(=S)NC2=O)c1,-5,x,x,x,3,x,x
Cc1ccc(-c2ccc(/C=C/C(=O)c3ccccc3)o2)cc1,13,22,-3,20,32*,22,39*
CC(=O)NC1C(=O)N=C(SCC(=O)NC(C)c2ccccc2)NC1=O (centres undefined),-8,0,-4,0,31*,-6,15
COc1ccc(OC)c(NC(=O)CS(=O)(=O)c2cn(CC(=O)N3CCOCC3)c3ccccc23)c1,7,3,0,-11,0,5,x
COC(=O)c1nn(-c2ccc(OC)cc2)c(=O)c2c(N)sc(C)c12,-11,7,0,0,25*,-5,0
Cc1ccc(S(=O)(=O)NCC23C=CC(O2)C2C(=O)N(c4ccccc4)C(=O)C23)cc1 (centres undefined),15,22,-1,-3,81*,9,11
COc1ccccc1C1C2=C(N=C3SCC(=O)N31)c1ccccc1CC2 (centres undefined),-16,15,-1,12,37*,-2,1
COc1ccc(N2C(=O)c3cccc4c(N(C)CCO)ccc(c34)C2=O)cc1,11,1,-12,x,29*,-15,24*
CCC(C)n1c(-c2cccc(S(=O)(=O)N3CCOCC3)c2)n[nH]c1=S (centres undefined),-8,x,-4,x,-1,26,x
Cc1cccc(C)c1NC(=O)C(c1ccncc1)n1c(=O)c(-c2ccccc2)nc2ccccc21 (centres undefined),-5,x,x,x,-2,x,x
